Source: ChEMBL document CHEMBL1139962, “Synthesis and anthelmintic activity of cyclohexadepsipeptides with cyclohexylmethyl side chains” (Bioorg Med Chem Lett, 2007)

How the values were obtained:
[1] = Partition coefficient, log P at pH 2.3; type: physicochemical; conditions: octanol/water
Haemonchus contortus [2] = assay: Anthelmintic activity against Haemonchus contortus Rudolphi L3 larvae infected sheep assessed as reduction of faecal egg counts at 0.25 mg/kg, po; type: functional, Feces; set-up: scale not given: the % may be the effect or the level left
Summary of the method: (§1)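 Sheep experimentally infected with Haemonchus contortus Rudolphi L3 larvae; dosed after the parasite's prepatency period ended. Compound given orally in gelatine capsules. Faecal egg counts by McMaster method (Wetzel modification) on freshly obtained faeces, counted at regular intervals before and after treatment; activity expressed as reduction in egg counts.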

Haemonchus contortus [3] = assay: Anthelmintic activity against Haemonchus contortus Rudolphi L3 larvae infected sheep assessed as reduction of faecal egg counts at 5 mg/kg, po; type: functional, Feces; set-up: scale not given: the % may be the effect or the level left; summary of the method: as §1
Haemonchus contortus [4] = assay: Anthelmintic activity against Haemonchus contortus Rudolphi L3 larvae infected sheep assessed as reduction of faecal egg counts at 0.50 mg/kg, po; type: functional, Feces; set-up: scale not given: the % may be the effect or the level left; conditions: dose 0.5 mg/kg; summary of the method: as §1

Row | logP [1] | Structure (SMILES) | Activity (Haemonchus contortus [2]) | Activity (Haemonchus contortus [3]) | Activity (Haemonchus contortus [4])
1 | 4.28 | CC[C@@H](C)[C@H]1C(=O)O[C@H](C)C(=O)N(C)[C@@H](Cc2ccccc2)C(=O)O[C@H](C)C(=O)N(C)[C@@H]([C@H](C)CC)C(=O)O[C@H](C)C(=O)N1C | 50% |  | 
2 | 5.57 | CC(C)C[C@H]1C(=O)O[C@H](CC2CCCCC2)C(=O)N(C)[C@@H](CC(C)C)C(=O)O[C@H](C)C(=O)N(C)[C@@H](CC(C)C)C(=O)O[C@H](C)C(=O)N1C | 75% |  | 
3 | 4.91 | CC[C@@H](C)[C@H]1C(=O)O[C@H](C)C(=O)N(C)[C@@H](CC2CCCCC2)C(=O)O[C@H](C)C(=O)N(C)[C@@H]([C@H](C)CC)C(=O)O[C@H](C)C(=O)N1C | >=95% |  | 
4 | 5.46 | CC[C@@H](C)[C@H]1C(=O)O[C@H](C(C)C)C(=O)N(C)[C@@H](Cc2ccccc2)C(=O)O[C@H](C(C)C)C(=O)N(C)[C@@H]([C@H](C)CC)C(=O)O[C@H](C(C)C)C(=O)N1C |  | >=95% | 
5 | 6.3 | CC[C@@H](C)[C@H]1C(=O)O[C@H](C(C)C)C(=O)N(C)[C@@H](CC2CCCCC2)C(=O)O[C@H](C(C)C)C(=O)N(C)[C@@H]([C@H](C)CC)C(=O)O[C@H](C(C)C)C(=O)N1C |  |  | 75%
6 | 4.63 | CC(C)C[C@H]1C(=O)O[C@H](Cc2ccccc2)C(=O)N(C)[C@@H](CC(C)C)C(=O)O[C@H](C)C(=O)N(C)[C@@H](CC(C)C)C(=O)O[C@H](C)C(=O)N1C |  | <=50% | 
